In ChEMBL document CHEMBL4270526, “A novel NAE/UAE dual inhibitor LP0040 blocks neddylation and ubiquitination leading to growth inhibition and apoptosis of cancer cells” (Eur J Med Chem, 2018):
Activity calls are given as the source filed them. The calls are words filed in the database; no cut-off is given here.

What was measured:
BXPC-3 = assay: Antiproliferative activity against human BxPC3 cells after 48 hrs by CCK8 assay; assay type: functional, cell-based; conditions: BXPC-3, 48 h
Summary of the method: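 Cells seeded at 6 × 10^3 cells/well and left 12 h at 37 °C, 5% CO2. Medium then replaced with serial compound dilutions, bortezomib as positive control. After 48 h, CCK-8 added for 4 h and absorbance read at 450 nm. Three repeats; IC50 from normalized nonlinear regression of inhibition curves.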

[1] = Antiproliferative activity against HUVEC after 48 hrs by CCK8 assay; assay type: cell-based; conditions: human, read-out: LC50
[2] = biological target: Cyclin-dependent kinase 2/cyclin E1 (Homo sapiens) (UniProt P24864+P24941); assay: Inhibition of CDK2/cyclin E (unknown origin) at 30 uM relative to control; assay type: protein-complex assay
Homo sapiens = organism: Homo sapiens; assay: Inhibition of UAE (unknown origin) assessed as reduction in Ubc10-Ub conjugation level up to 10 uM pretreated for 10 mins followed by Mg2+ and ATP addition measured after 60 mins by Western blot analysis
Summary of the method: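 Cell-free assay with UAE 2.5 µM, Ub 250 µM and E2 Ubc10 50 µM (stock concentrations) plus inhibitor, preincubated 10 min at 37 °C. Reaction started with 10 mM Mg2+/ATP (stock), run 60 min at 37 °C, quenched with EDTA. Non-reducing 15% SDS-PAGE, Ubc10-Ub thioester detected by western blot. No-ATP negative control.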

AGS [3] = assay: Induction of apoptosis in human AGS cells assessed as live cells at 4 uM after 36 hrs by Annexin-V-FITC/propidium iodide staining based flow cytometry (reference value: 92.84%); assay type: functional
AGS [4] = assay: Induction of apoptosis in human AGS cells assessed as live cells at 6 uM after 36 hrs by Annexin-V-FITC/propidium iodide staining based flow cytometry (reference value: 92.84%); assay type: functional
AGS [5] = assay: Induction of apoptosis in human AGS cells assessed as necrotic cells at 10 uM after 36 hrs by Annexin-V-FITC/propidium iodide staining based flow cytometry (reference value: 1.01%); assay type: functional

SMILES: O=c1cc(-c2ccc(-c3ccccc3)cc2)c2ccc(N3CCC(NCCc4ccccc4)CC3)cc2o1
- IC50 (BXPC-3): 2.8 µM
- CC50 at 48 h [1]: 10.7 µM
- inhibition [2]: 4.57%
- inhibition (Homo sapiens): Active
- Activity (AGS [3]): 80.7%
- Activity (AGS [4]): 14.99%
- Activity (AGS [5]): 9.14%
